Columns and labels:
Conditions in all cases: in vivo
[1] = Drug uptake in liver of SCID mouse xenografted with human HT-29 cells at 0.37 MBq/mouse, iv measured at 24 hrs using 177Lu labelled compound by gamma counter analysis; type: ADME, organism-based
Method in brief: (§1)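 Female SCID mice (5 weeks) bore s.c. flank xenografts of HT-29 cells (5 × 10^6 in Matrigel), used at about 80 mm3 (two weeks) and randomized. Each mouse received 10 μCi (0.37 MBq) of HPLC-purified 177Lu-conjugate via tail vein. Tissues were excised, weighed and gamma-counted, expressed as %ID/g; mean ± SD, n = 5.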

[2] = Drug uptake in bone of SCID mouse xenografted with human HT-29 cells at 0.37 MBq/mouse, iv measured at 24 hrs using 177Lu labelled compound by gamma counter analysis; type: ADME, organism-based, Bone element
Method in brief: (§2)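 Female SCID mice bearing s.c. flank HT-29 xenografts (5 × 10^6 cells in Matrigel, ~80 mm3). Given 10 μCi (0.37 MBq) 177Lu conjugate i.v. by tail vein; groups sacrificed at 4, 24, 72 h. Tissues weighed and gamma-counted as %ID/g, excretion as %ID; n = 5, mean ± SD. Blocking arms: colchicine 1 mg/kg i.p. beforehand, or D-lysine 40 mg/kg co-injected.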

[3] = Drug excretion in SCID mouse xenografted with human HT-29 cells at 0.37 MBq/mouse, iv measured after 72 hrs using 177Lu labelled compound; type: ADME, organism-based; method in brief: as §2
[4] = Drug uptake in small intestine of SCID mouse xenografted with human HT-29 cells at 0.37 MBq/mouse, iv measured at 24 hrs using 177Lu labelled compound by gamma counter analysis; type: ADME, organism-based; method in brief: as §1
[5] = Drug uptake in pancreas of SCID mouse xenografted with human HT-29 cells at 0.37 MBq/mouse, iv measured at 24 hrs using 177Lu labelled compound by gamma counter analysis; type: ADME, organism-based; method in brief: as §1
[6] = Drug uptake in bone of SCID mouse xenografted with human HT-29 cells at 0.37 MBq/mouse, iv measured at 4 hrs using 177Lu labelled compound by gamma counter analysis; type: ADME, organism-based, Bone element; method in brief: as §1
[7] = Drug uptake in lung of SCID mouse xenografted with human HT-29 cells at 0.37 MBq/mouse, iv measured at 72 hrs using 177Lu labelled compound by gamma counter analysis; type: ADME, organism-based; method in brief: as §1
[8] = Drug uptake in stomach of SCID mouse xenografted with human HT-29 cells at 0.37 MBq/mouse, iv measured at 72 hrs using 177Lu labelled compound by gamma counter analysis; type: ADME, organism-based
Method in brief: (§3)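 Female SCID mice (5 weeks old) received s.c. flank HT-29 cells (5 × 10^6 in Matrigel). At ~80 mm3, two weeks later, mice were randomized and given 10 μCi (0.37 MBq) of purified 177Lu conjugate i.v. by tail vein. Mice were killed at 4, 24 or 72 h. Tissues were weighed and gamma counted as %ID/g, mean ± SD, n = 5. Tumor-to-tissue ratios were calculated.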

[9] = Drug uptake in muscle of SCID mouse xenografted with human HT-29 cells at 0.37 MBq/mouse, iv measured at 4 hrs using 177Lu labelled compound by gamma counter analysis; type: ADME, organism-based, Muscle tissue; method in brief: as §1
[10] = Drug uptake in heart of SCID mouse xenografted with human HT-29 cells at 0.37 MBq/mouse, iv measured at 4 hrs using 177Lu labelled compound by gamma counter analysis; type: ADME, organism-based; method in brief: as §1
[11] = Drug uptake in large intestine of SCID mouse xenografted with human HT-29 cells at 0.37 MBq/mouse, iv measured at 72 hrs using 177Lu labelled compound by gamma counter analysis; type: ADME, organism-based; method in brief: as §1
[12] = Drug excretion in SCID mouse xenografted with human HT-29 cells at 0.37 MBq/mouse, iv measured at 24 hrs using 177Lu labelled compound by gamma counter analysis; type: ADME, organism-based; method in brief: as §2
[13] = Drug uptake in kidney of SCID mouse xenografted with human HT-29 cells at 0.37 MBq/mouse, iv measured at 72 hrs using 177Lu labelled compound by gamma counter analysis; type: ADME, organism-based; method in brief: as §1
[14] = Drug uptake in SCID mouse xenografted with human HT-29 cells assessed as tumour retention level at 0.37 MBq/mouse, iv measured at 4 hrs using 177Lu labelled compound by gamma counter analysis; type: ADME, organism-based; method in brief: as §2
[15] = Drug uptake in spleen of SCID mouse xenografted with human HT-29 cells at 0.37 MBq/mouse, iv measured at 72 hrs using 177Lu labelled compound by gamma counter analysis; type: ADME, organism-based; method in brief: as §3
[16] = Drug uptake in large intestine of SCID mouse xenografted with human HT-29 cells at 0.37 MBq/mouse, iv measured at 24 hrs using 177Lu labelled compound by gamma counter analysis; type: ADME, organism-based; method in brief: as §1
[17] = Drug uptake in brain of SCID mouse xenografted with human HT-29 cells at 0.37 MBq/mouse, iv measured at 24 hrs using 177Lu labelled compound by gamma counter analysis; type: ADME, organism-based; method in brief: as §1
[18] = Drug uptake in lung of SCID mouse xenografted with human HT-29 cells at 0.37 MBq/mouse, iv measured at 24 hrs using 177Lu labelled compound by gamma counter analysis; type: ADME, organism-based; method in brief: as §1
[19] = Drug uptake in spleen of SCID mouse xenografted with human HT-29 cells at 0.37 MBq/mouse, iv measured at 4 hrs using 177Lu labelled compound by gamma counter analysis; type: ADME, organism-based; method in brief: as §3
[20] = Drug uptake in muscle of SCID mouse xenografted with human HT-29 cells at 0.37 MBq/mouse, iv measured at 24 hrs using 177Lu labelled compound by gamma counter analysis; type: ADME, organism-based, Muscle tissue; method in brief: as §1
[21] = Drug uptake in SCID mouse xenografted with human HT-29 cells assessed as tumour retention level at 0.37 MBq/mouse, iv measured at 72 hrs using 177Lu labelled compound by gamma counter analysis; type: ADME, organism-based; method in brief: as §2
[22] = Drug uptake in lung of SCID mouse xenografted with human HT-29 cells at 0.37 MBq/mouse, iv measured at 4 hrs using 177Lu labelled compound by gamma counter analysis; type: ADME, organism-based; method in brief: as §1
[23] = Drug uptake in spleen of SCID mouse xenografted with human HT-29 cells at 0.37 MBq/mouse, iv measured at 24 hrs using 177Lu labelled compound by gamma counter analysis; type: ADME, organism-based; method in brief: as §3
[24] = Drug uptake in large intestine of SCID mouse xenografted with human HT-29 cells at 0.37 MBq/mouse, iv measured at 4 hrs using 177Lu labelled compound by gamma counter analysis; type: ADME, organism-based; method in brief: as §1
[25] = Drug uptake in liver of SCID mouse xenografted with human HT-29 cells at 0.37 MBq/mouse, iv measured at 72 hrs using 177Lu labelled compound by gamma counter analysis; type: ADME, organism-based; method in brief: as §1
[26] = Drug uptake in small intestine of SCID mouse xenografted with human HT-29 cells at 0.37 MBq/mouse, iv measured at 4 hrs using 177Lu labelled compound by gamma counter analysis; type: ADME, organism-based; method in brief: as §1
[27] = Drug uptake in blood of SCID mouse xenografted with human HT-29 cells at 0.37 MBq/mouse, iv measured at 24 hrs using 177Lu labelled compound by gamma counter analysis; type: ADME, organism-based; method in brief: as §2
[28] = Drug uptake in pancreas of SCID mouse xenografted with human HT-29 cells at 0.37 MBq/mouse, iv measured at 72 hrs using 177Lu labelled compound by gamma counter analysis; type: ADME, organism-based; method in brief: as §1
[29] = Drug uptake in bone of SCID mouse xenografted with human HT-29 cells at 0.37 MBq/mouse, iv measured at 72 hrs using 177Lu labelled compound by gamma counter analysis; type: ADME, organism-based, Bone element; method in brief: as §1

Drug uptake [1]: 26 % ID/g
Drug uptake [2]: 1.5 % ID/g
Drug excretion [3]: 57 %ID
Drug uptake [4]: 5.5 % ID/g
Drug uptake [5]: 0.6 % ID/g
Drug uptake [6]: 1.6 % ID/g
Drug uptake [7]: 5 % ID/g
Drug uptake [8]: 0.8 % ID/g
Drug uptake [9]: 0.53 % ID/g
Drug uptake [10]: 1.4 % ID/g
Drug uptake [11]: 1.6 % ID/g
Drug excretion [12]: 35 %ID
Drug uptake [13]: 45 % ID/g
Drug uptake [14]: 7.8 % ID/g
Drug uptake [15]: 17 % ID/g
Drug uptake [16]: 2.1 % ID/g
Drug uptake [17]: 0.04 % ID/g
Drug uptake [18]: 6 % ID/g
Drug uptake [19]: 16.1 % ID/g
Drug uptake [20]: 0.35 % ID/g
Drug uptake [21]: 6.3 % ID/g
Drug uptake [22]: 4.5 % ID/g
Drug uptake [23]: 17 % ID/g
Drug uptake [24]: 2.9 % ID/g
Drug uptake [25]: 11 % ID/g
Drug uptake [26]: 6.1 % ID/g
Drug uptake [27]: 0.17 % ID/g
Drug uptake [28]: 0.6 % ID/g
Drug uptake [29]: 1.1 % ID/g
Compound: Cc1cc(C)c(C(=O)OCC(=O)[C@H](CCCCNC(=O)CNC(=O)[C@@H](CO)NC(=O)[C@@H](CO)NC(=O)[C@@H](CO)NC(=O)Cn2cc(C[C@H](NC(=O)CN3CCN(CC(=O)O)CCN(CC(=O)O)CCN(CC(=O)O)CC3)C(=O)N[C@H](CO)C(=O)N[C@H](CO)C(=O)N[C@H](CO)C(=O)N[C@@H](CCCCN)C(=O)N3CCC[C@H]3C(=O)N(C)[C@@H](CCCNC(=N)N)C(=O)N[C@@H](CCCNC(=N)N)C(=O)N3CCC[C@H]3C(=O)N[C@@H](Cc3c(C)cc(O)cc3C)C(=O)N[C@H](C(=O)N[C@@H](CC(C)C)C(=O)O)C(C)(C)C)nn2)NC(=O)[C@H](Cc2ccccc2)NC(=O)OCc2ccccc2)c(C)c1
